Compound activity deposited in PubChem BioAssay by several laboratories.
Efflux pump inh = inhibitors of Candida antifungal efflux pumps expressed in yeast; S. cerevisiae Candida pump triplex, Nile Red efflux; inhibition, % at 10 µM; 330,000 tested, 0.44% active; AID 485275;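 active = plate passing quality check with inhibition over a set limit, or well fluorescence over plate mean plus 4 SD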;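 note: Nile Red retained in pooled yeast measured as flow cytometry median fluorescence; 0% = buffer negative control and 100% = Enniatin B positive control; higher means more Nile Red kept so more efflux inhibition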
HDAC3 inhib = blocks human histone deacetylase 3; O15379; recombinant HDAC3, fluorogenic peptide/trypsin coupled, fluorescence; inhibition, % at 8.3 µM; 320,000 tested, 0.15% active; AID 2718; in the data active = inhibition above about 26%, passing the limit was not always enough
Target sequence (O15379 whole entry, looked up): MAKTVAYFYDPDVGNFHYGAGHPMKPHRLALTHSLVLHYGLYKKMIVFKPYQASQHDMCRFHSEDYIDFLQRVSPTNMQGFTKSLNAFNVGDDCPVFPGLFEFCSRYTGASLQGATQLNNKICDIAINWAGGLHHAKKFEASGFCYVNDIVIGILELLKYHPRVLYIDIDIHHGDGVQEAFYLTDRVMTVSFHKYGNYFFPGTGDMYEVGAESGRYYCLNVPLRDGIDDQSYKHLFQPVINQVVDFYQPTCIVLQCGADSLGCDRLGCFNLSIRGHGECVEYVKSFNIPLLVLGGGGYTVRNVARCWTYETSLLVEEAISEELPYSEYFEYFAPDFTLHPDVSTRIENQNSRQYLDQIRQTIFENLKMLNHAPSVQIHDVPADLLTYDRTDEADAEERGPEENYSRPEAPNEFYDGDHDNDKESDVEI
IDE cell inh = inhibitors of human insulin-degrading enzyme in cells. AID 434962. inhibition, % at 5.59 µM. 320,000 tested, 0.41% active. P14735. HEK cells, FAbetaB cleavage, fluorescence polarization;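 active = percent inhibition above the average of all tested compounds plus 3 SD, set per screening campaign, cut at about 16% in these data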;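 note: IDE supplied by intact live HEK cells; FP after avidin binding of uncleaved biotin substrate so inhibition keeps polarization high; 0% = DMSO wells and 100% = 60 µM reference IDE inhibitor Ii1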
Yeast superoxide = yeast age-related superoxide inhibition as caloric restriction mimetic; superoxide response (% of plate mean), % at 10 µM; 330,000 tested, 0.18% active; S. cerevisiae aged cells, superoxide DHE fluorescence; stronger effect = lower value;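 active = superoxide response under a set limit, about three screen SD below normal, cut at about 65% in these data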;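 note: yeast aged for seven days with compound at 30 °C before DHE staining; 100% = average MFI of all compound-treated wells on the plate with controls excluded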
IDE cell activ = IDE (human) activation, cell-based; activation, % at 5.96 µM; HEK cells, FAbeta-B cleavage, fluorescence polarization; 0% vehicle, 100% cell-free pure enzyme wells; AID 493087; P14735; 340,000 tested, 0.073% active;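 active = activation above the mean of all tested compounds plus 3 SD, set per screening campaign, cut at about 17% in these data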
Tb MetRS inh = blocks T. brucei methionyl-tRNA synthetase activity. purified T. brucei MetRS, ATP depletion, Kinase-Glo luminescence. inhibition, % at 11.9 µM. 360,000 tested, 0.4% active. AID 624268;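 active = inhibition above a per-plate cutoff of the control wells' mean inhibition plus 3 SD, cut at about 5.5% in these data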;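 note: 0% = DMSO wells median and 100% = median of wells with control inhibitor compound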
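Dosing: 11.9 µM compound single dose, 0.9% DMSO; Assay system: purified T. brucei MetRS enzyme; Measured by: Kinase-Glo luciferase luminescence reporting remaining unconsumed ATP; Schedule: 15 min plus 2 h at 25 °C.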
Cmpd fluor yeast = compound fluorescence in yeast efflux pump counter-screen. shares compounds with Efflux pump inh. fluorescence ratio to DMSO, % at 10 µM. 1,700 tested, 4% active. S. cerevisiae AD/pABC3, flow cytometry. AID 588517;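 active = fluorescence ratio to DMSO above its plate's cutoff, the plate mean ratio plus 5 SD, cut at about 210% in these data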;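 note: unstained yeast with no Nile Red so the signal is compound autofluorescence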
CaMdr1 efflux inh = blocks the Candida albicans Mdr1 efflux pump in yeast; shares compounds with Efflux pump inh; S. cerevisiae AD/CaMDR1, Nile Red efflux, flow cytometry; inhibition, % at 10 µM; 1,700 tested, 1% active; in the data active = inhibition above about 26%;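 note: 0% = DMSO vehicle and 100% = reference inhibitor; higher means more Nile Red retained so more efflux inhibition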
Cdr2 pump inh = inhibitors of Candida albicans Cdr2 efflux pump; shares compounds with Efflux pump inh; S. cerevisiae AD/CaCDR2, Nile Red retention, flow cytometry; Nile Red retention ratio vs DMSO, % at 10 µM; 1,700 tested, 4% active; in the data active = Nile Red retention ratio vs DMSO above about 190%;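 note: higher ratio means more blocking of Cdr2 efflux of the dye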
Cdr1 pump inh = inhibitors of Candida albicans Cdr1 efflux pump. shares compounds with Efflux pump inh. S. cerevisiae AD/CaCDR1, Nile Red efflux, flow cytometry. 1,700 tested, 1% active. inhibition, % at 10 µM;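 active = inhibition above the screen-wide mean plus twice its standard deviation, cut at about 32% in these data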
* marks the source's active call; other numbers are inactive results; ? = inconclusive; nt = no result given; + = active, no number. The list is not random: actives were taken first. Their share in the collection is about 1.4%.

SMILES	Efflux pump inh	HDAC3 inhib	IDE cell inh	Yeast superoxide	IDE cell activ	Tb MetRS inh	Cmpd fluor yeast	CaMdr1 efflux inh	Cdr2 pump inh	Cdr1 pump inh
Cc1csc(NC(=O)CCNS(=O)(=O)c2ccc3c(c2)c(=O)n(C)c(=O)n3C)n1	6.7*	-2.8	3.4	105.0	3.0	-0.1	97.6	0.0	105.1	-0.1
NC(=O)NCc1cccc(Cl)c1	-0.1	4.7	-2.0	119.7	-1.6	0.3	nt	nt	nt	nt
O=C(Nc1ccccc1O)c1ccccc1O	1.1*	8.9	-9.8	106.1	3.1	-1.1	104.7	-0.1	97.5	0.0
CCCSc1nnc(-c2c[nH]c3ccccc23)n1CC	0.1	-2.5	1.1	102.5	-1.4	1.6	nt	nt	nt	nt
CCOc1ccc(S(=O)(=O)NCc2ccc3c(c2)OCO3)cc1	-0.1	0.4	0.8	94.7	5.9	-0.2	nt	nt	nt	nt
Cc1ccc(C)c(S(=O)(=O)Nc2ccc3[nH]c(=O)[nH]c3c2)c1	-0.1	-0.3	10.4	96.5	-0.4	1.4	nt	nt	nt	nt
COC(=O)c1c(NC(=O)COc2ccc(Cl)cc2)sc2c1CC(C)(C)NC2(C)C	0.5	-6.6	2.4	100.8	9.7	-1.0	nt	nt	nt	nt
CCc1ccc2[nH]c(O)c(N=Nc3nc(-c4ccccc4)cs3)c2c1	0.9*	3.3	2.2	107.5	8.3	0.0	104.6	-0.1	91.4	0.0
COc1ccc(CSCC(=O)N/N=C/c2ccc(OCC(=O)NCc3ccco3)cc2)cc1	0.0	-1.8	-2.1	98.2	-2.6	-0.7	nt	nt	nt	nt
Cn1c(/C(C#N)=C/c2cccc(O)c2)nc2ccccc21	0.2	8.0	1.7	103.3	9.3	-1.6	nt	nt	nt	nt
O=C(CN1C(=O)CC(c2ccco2)Sc2ccccc21)Nc1ccc2c(c1)OCCO2 (stereo unspecified)	0.7*	9.7	-5.6	91.0	4.8	-0.7	101.4	-0.1	95.6	0.2
CCc1ccccc1NC(=O)CSc1nnc(-c2cc(C)[nH]n2)n1N	-0.3	-1.1	-0.6	133.1	3.9	-0.3	nt	nt	nt	nt
O=C(CCCN1C(=O)/C(=C\c2ccccc2)SC1=S)N1CCOCC1	0.4	-0.1	1.9	107.3	-1.6	-0.1	nt	nt	nt	nt
O=C(NNc1cccc(Cl)n1)Nc1ccc(F)cc1	-0.1	9.0	3.3	97.6	-0.4	-0.5	nt	nt	nt	nt
CN(C)c1ccc(/C=C/c2cc[n+](C)cc2)cc1	129.5*	2.7	15.5	106.2	-21.3	-1.2	+	+	488.4*	+
Cc1cc(C)nc(NC(=O)CSc2nc3ccccc3s2)n1	-2.6	6.2	2.1	95.6	3.6	-0.2	nt	nt	nt	nt
CC1=NN(c2nc3ccccc3[nH]2)C(=O)/C1=C/N(C)C	2.4*	-4.1	7.7	110.9	-0.1	-6.8	112.4	-0.4	104.2	0.0
Cn1cnc([N+](=O)[O-])c1S(=O)(=O)Oc1cccc2ccccc12	nt	nt	nt	nt	-6.4	-0.3	nt	nt	nt	nt
NC(=O)c1ccc(NC(=O)C2CCCC2)cc1	0.1	-10.4	0.0	99.8	5.1	-0.3	nt	nt	nt	nt
CCNC(=O)C1(C)CCCN1C(=O)c1c(F)cccc1F (stereo unspecified)	nt	nt	nt	nt	nt	-0.3	nt	nt	nt	nt
CCC1(c2ccccc2)NC(=O)N(CC(=O)N(C)Cc2ccccc2)C1=O (stereo unspecified)	1.1*	4.0	-1.4	98.1	4.6	0.0	98.9	-0.3	112.4	-0.1
CC(C)CC(=O)c1c[nH]c(C(=O)NCCCn2ccnc2)c1	0.0	-2.1	4.1	100.8	0.8	0.0	nt	nt	nt	nt
Cc1ccc2nc(SCC(=O)N(C)C3CCS(=O)(=O)C3)[nH]c2c1 (stereo unspecified)	-0.1	-3.2	2.7	86.4	5.3	0.3	nt	nt	nt	nt
Cc1ccc(S(=O)(=O)NCc2ccc(C(=O)NCc3cccnc3)cc2)cc1	0.1	-3.4	9.3	116.6	nt	nt	nt	nt	nt	nt
Cc1ccc(S(=O)(=O)Cn2nnnc2C(CC(C)C)N2CCN(c3ccccc3)CC2)cc1 (stereo unspecified)	0.9*	1.2	-3.7	101.7	-0.7	0.2	107.2	-0.1	107.2	0.0
SMILES	Efflux pump inh	HDAC3 inhib	IDE cell inh	Yeast superoxide	IDE cell activ	Tb MetRS inh	Cmpd fluor yeast	CaMdr1 efflux inh	Cdr2 pump inh	Cdr1 pump inh
COCCn1c(C)cc(C(=O)CSc2nc(C)nc3sc4c(c23)CCC4)c1C	1.6*	0.8	4.6	146.5	9.1	-0.6	110.0	0.3	111.6	0.3
O=[N+]([O-])c1ccc(Oc2cccc3cccnc23)c([N+](=O)[O-])c1	0.9*	1.0	11.8	106.8	-5.9	-1.1	122.8	-0.2	122.9	0.1
NC1=NC[C@H](Cc2ccc(O)cc2)N1CCc1cccc(F)c1	0.0	1.5	-2.0	97.8	7.6	-0.8	90.1	-0.3	85.2	-0.2
CC(CNC(=O)CC[C@H]1O[C@@H](n2ccc(=O)[nH]c2=O)[C@H](O)[C@@H]1O)c1ccccc1 (stereo partly specified)	nt	nt	nt	nt	nt	-0.5	nt	nt	nt	nt
Cc1ccc(S(=O)(=O)Nc2ccc(O)c(Sc3ncn[nH]3)c2)cc1	2.0*	0.1	-0.6	119.7	11.0	0.8	105.0	-0.4	95.1	0.1
O=C(Nc1ccc2ccccc2c1)C(c1ccccc1)n1c(=O)c(-c2cc3ccccc3[nH]2)nc2ccccc21 (stereo unspecified)	nt	nt	nt	nt	nt	0.0	nt	nt	nt	nt
O=C(CSc1nc2c(sc3ccccc32)c(=O)n1CCc1ccccc1)NCc1ccco1	1.5*	2.4	5.9	98.7	7.7	-0.9	95.0	-0.4	95.6	0.0
COc1ccccc1C(=O)NCCC(=O)NCCCSc1ccccc1	0.0	?	3.3	103.5	-0.6	-0.3	nt	nt	nt	nt
CN(C(=O)COC(=O)C1CCN(S(=O)(=O)c2c(Cl)cccc2Cl)CC1)C1CCS(=O)(=O)C1 (stereo unspecified)	0.1	nt	2.3	104.6	-5.8	-0.4	nt	nt	nt	nt
Cc1c(NC(C)c2ccccc2O)c(=O)n(-c2ccccc2)n1C (stereo unspecified)	8.2*	-2.8	-7.2	121.7	7.5	0.1	105.7	0.1	89.0	-0.1
